Sampled rows, rich in hits. Any-hit rate of the full collection: about 9.6%.
TNAP inh no acc = blocks human TNAP activity with no phosphate acceptor present. purified TNAP, CDP-star luminescence, 30 min. inhibition, % at 20 µM. AID 1012. 0.26% of 200,000 active;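 active = tissue-nonspecific alkaline phosphatase inhibition above about 50% at 20 µM in the single-dose screen, limit read from the data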
Target sequence (P05186 whole entry, looked up): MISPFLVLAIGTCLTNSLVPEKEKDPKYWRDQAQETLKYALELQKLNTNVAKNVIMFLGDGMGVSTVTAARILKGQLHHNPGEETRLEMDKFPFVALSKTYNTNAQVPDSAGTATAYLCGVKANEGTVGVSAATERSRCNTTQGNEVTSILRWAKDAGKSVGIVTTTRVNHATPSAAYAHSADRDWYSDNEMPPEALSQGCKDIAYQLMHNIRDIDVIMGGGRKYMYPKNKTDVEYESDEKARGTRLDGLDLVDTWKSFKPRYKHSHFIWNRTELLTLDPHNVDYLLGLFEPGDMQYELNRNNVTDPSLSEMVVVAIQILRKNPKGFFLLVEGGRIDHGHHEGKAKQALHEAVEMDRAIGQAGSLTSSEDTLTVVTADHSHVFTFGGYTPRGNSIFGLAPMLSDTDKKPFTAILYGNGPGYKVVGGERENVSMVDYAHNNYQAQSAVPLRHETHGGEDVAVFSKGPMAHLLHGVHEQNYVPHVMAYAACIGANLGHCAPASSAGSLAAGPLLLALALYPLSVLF
bCat KO growth = beta-catenin-lacking colon tumor cell growth suppression; HCT116 beta-catenin knockout viability, CellTiter-Glo, 60 h; hits give low values; viability, % at 10 µM; 1.5% of 140,000 active; AID 818;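 active = viability at or under a set limit, the compound median less 4 SD, cut at about 6% in these data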
TNAP inh hi DEA = blocks human TNAP under high phosphate acceptor concentration. P05186. purified TNAP, CDP-star luminescence, 1 M DEA. inhibition, % at 20 µM. 0.03% of 200,000 active. AID 1135;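 active = over 50% inhibition of tissue-nonspecific alkaline phosphatase at 20 µM in the single-dose screen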
Lmaj promast = Leishmania major promastigote growth inhibition. Leishmania major promastigotes, resazurin fluorescence viability. inhibition, % at 10 µM. 9% of 200,000 active. AID 1063; in the data active = inhibition above about 50%;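 also: promastigotes grown with compound for 44 hours at 28 °C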
TNAP act hiacc = activators of human TNAP at high phosphate acceptor concentration; activation factor at 20 µM; AID 1136; purified TNAP, CDP-star luminescence, 1 M DEA, 30 min; hits give high values; 0 = EDTA background, 1 = DMSO-only activity; 200,000 tested, under 10 active; P05186;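 active = activation factor at least 2 at 20 µM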
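Control set: EDTA negative control, DMSO positive control / Assay system: human TNAP / Quantity: TNAP 1/800 final / Evaluation: TNAP activation factor scaled between EDTA and DMSO control wells / Measured by: luminescent substrate turnover signal / Compound dosing: one dose, 20 µM / Times: 30 min enzyme reaction at room temperature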
HCT116 PTEN-null = PTEN-deleted cell growth suppression; viability, % at 10 µM; HCT116 PTEN-null viability, CellTiter-Glo, 60 h; hits give low values; 1.2% of 140,000 active;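 active = viability at or below a set limit, 4 SD under the median of all tested compounds, cut at about 3.7% in these data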;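 also: PTEN knockout HCT116 line with beta catenin targeted HCT116 as companion control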
Each line names hits and unclear results; the compound was inactive in the other large screens.

CN1CCN(CCC(=O)N/N=C/c2cc([N+](=O)[O-])ccc2O)CC1	Lmaj promast 100
COc1ccc(CN2CCN(C(=O)c3ccco3)CC2)cc1OC	none (no result: bCat KO growth, HCT116 PTEN-null)
CC(NC(=O)c1ccccc1)c1ccc(Br)cc1 (centres undefined)	Lmaj promast 55 (no result: bCat KO growth, HCT116 PTEN-null)
COc1ccccc1NC(=O)C1=C(C)NC(=O)NC1c1cccs1 (centres undefined)	none (no result: bCat KO growth, HCT116 PTEN-null)
C=CCN1CC2(c3ccccc3)CN(CC=C)CC(c3ccccc3)(C1)C2=O	none (no result: bCat KO growth, HCT116 PTEN-null)
CCN1CCc2c(sc(NC(=O)c3ccc(S(=O)(=O)N4CCOCC4)cc3)c2C(=O)OC)C1	Lmaj promast 76.5
c1cc2c(cc1OCCNC1CCCC1)CCC2	Lmaj promast 76 (no result: bCat KO growth, HCT116 PTEN-null)
CN(C)CCNC(=O)c1cc2c(s1)-c1ccccc1OC2	Lmaj promast 91
CCOC(=O)N1CCN(CC(O)c2ccccc2)CC1 (centres undefined)	none (no result: bCat KO growth, HCT116 PTEN-null)
C=CCn1c(=O)n(C(=O)OCC)c2cc(Br)ccc21	none (no result: bCat KO growth, HCT116 PTEN-null)
CCOC(=O)C1(Cc2ccc(Cl)cc2)CCN(Cc2ccon2)CC1	Lmaj promast 95.0 (no result: bCat KO growth, HCT116 PTEN-null)
COc1ccc(C(=O)Nc2nc3ccccc3s2)cc1OC	Lmaj promast 69 (no result: bCat KO growth, HCT116 PTEN-null)
O=c1[nH]ncc(NCc2ccc(Cl)cc2)c1Cl	none (no result: bCat KO growth, HCT116 PTEN-null)
CC(=O)Nc1ccc(N/C(N)=N/c2nc(C)cc(C)n2)cc1	none (no result: bCat KO growth, HCT116 PTEN-null)
COc1ccc(C(NC(=O)c2c(F)c(F)c(F)c(F)c2F)c2ccccc2)cc1 (centres undefined)	bCat KO growth 1.3, Lmaj promast 95, HCT116 PTEN-null 1.7
CCOC(=O)C1CCN(C(=O)c2ccccc2NS(=O)(=O)c2cc(C)ccc2C)CC1	none
O=C(c1ccco1)N1CCN(C(c2ccccc2Cl)c2nnnn2Cc2cccs2)CC1 (centres undefined)	Lmaj promast 53.0
O=C(c1ccccc1)N1CCN(CC(O)COC2CCCCC2)CC1 (centres undefined)	none
COc1cc(OC)cc(C(=O)Nc2c(C)nn(-c3ccccc3)c2C)c1	none (no result: bCat KO growth, HCT116 PTEN-null)
O=c1c2sccc2nc(SCc2cc(=O)n3cc(Br)ccc3n2)n1Cc1ccccn1	Lmaj promast 55 (no result: bCat KO growth, HCT116 PTEN-null)
Cc1cccc2cc(C(c3nnnn3Cc3ccccc3)N3CCCc4ccccc43)c(=O)[nH]c12 (centres undefined)	bCat KO growth 1.8, HCT116 PTEN-null 2.7
Fc1ccccc1-c1nc(NCc2ccco2)c2ccccc2n1	Lmaj promast 53.4 (no result: bCat KO growth, HCT116 PTEN-null)
COc1cccc(/C=C/C(=C2/C(=O)N(c3ccccc3)N=C2C)c2ccccc2)c1OC	Lmaj promast 95
COc1ccc(NC(=O)CC2C(=O)N(CCc3ccccc3)C(=S)N2Cc2cccnc2)cc1 (centres undefined)	Lmaj promast 85
CCCCC(=O)Nc1nc(C)c(-c2csc(Nc3ccccc3OC)n2)s1	Lmaj promast 95
S=C(NCCCN1CCOCC1)N1CCN(c2nc(-c3ccccc3)cs2)CC1	Lmaj promast 83 (no result: bCat KO growth, HCT116 PTEN-null)
FC(F)(F)c1cccc(NC(=S)NCCN2CCOCC2)c1	none
CCc1nnc(NC(=O)CSc2nnc(-c3ccccc3OC)n2-c2ccc(C)cc2)s1	Lmaj promast 57
Nc1nn2cc(-c3ccccc3)nc2c2ccccc12	Lmaj promast 87 (no result: bCat KO growth, HCT116 PTEN-null)
COc1ccc(S(N)(=O)=O)cc1C(N)=O	none (no result: bCat KO growth, HCT116 PTEN-null)
O=C(/C=C/c1ccc(Cl)c(Cl)c1)NC1=NCCS1	none (no result: bCat KO growth, HCT116 PTEN-null)
CCOc1cc(/C=C/C(=O)Nc2ccc(C(=O)NCCN(CC)CC)cc2)ccc1OCC(C)C	Lmaj promast 53 (no result: bCat KO growth, HCT116 PTEN-null)
COc1cc(CNC(C)(C)CO)cc(Br)c1OCc1ccc(Cl)cc1	Lmaj promast 98
O=C(O)CCCCCn1c(SCC(=O)N2CCCC2)nc2ccsc2c1=O	none
CNCCCOc1ccc2c(c1)CCC2	none (no result: bCat KO growth, HCT116 PTEN-null)
CCN1CCN(Cc2ccc(OCc3ccccc3)c(OC)c2)CC1	Lmaj promast 65
Cc1cc(=O)oc2cc(OCC(=O)OCC(=O)NCCc3ccccc3)ccc12	none (no result: bCat KO growth, HCT116 PTEN-null)
O=C(c1cccnc1)N1CCN(C/C=C/c2ccccc2)CC1	none (no result: bCat KO growth, HCT116 PTEN-null)
COc1ccc(NC(=O)/C(C#N)=C/c2ccc3c(c2)n(C)c(=O)n3C)cc1	Lmaj promast 57
CCOC(=O)c1c(C)n(C)c2cc(Br)c(C(=O)OC)cc12	none
CC(=O)Nc1ccc(NC(=O)CSc2nnc3ccc(-c4ccc(F)cc4)nn23)cc1	none (no result: bCat KO growth, HCT116 PTEN-null)
CN1CCCC(C#CC(O)(c2ccccc2)c2ccccc2)C1 (centres undefined)	Lmaj promast 78.3 (no result: bCat KO growth, HCT116 PTEN-null)
Cc1cc(C)c2nc(SCC(=O)Nc3ccc(S(=O)(=O)N4CCCC4)cc3)c(C)cc2c1	none

Screening results: PubChem, several laboratories
